The subject of experiment [1] is Mus musculus. Nature of the experiment: Antitumor activity in CF1 mice bearing Ehrlich ascites carcinoma measured as percent ascrit packed cell volume at 8 mg/kg. The experiment is classed as functional. The procedure, abridged:
(§1)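 Male CF1 mice (22–25 g) received 2 × 10⁶ Ehrlich carcinoma cells ip on day 0. Dosing was ip daily on days 1–8, with sacrifice on day 9. Ascites fluid volume per mouse and ascrit (packed cell volume) were measured for each group. Vehicle was 0.05% Tween 80, or 5% absolute EtOH in 0.05% Tween 80, used for both compound and control. 6-Mercaptopurine was the positive control.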

Experiment [2] has as its system Mus musculus. Nature of the experiment: Antitumor activity in CF1 mice bearing Ehrlich ascites carcinoma measured as ascites volume at 5 mg/kg. The experiment is classed as functional. An outline of the steps:
as §1

Experiment [3] relates to Mus musculus. As to the kind of experiment: (§2) Antitumor activity in CF1 mice bearing Ehrlich ascites carcinoma measured as percent ascrit packed cell volume at 3 mg/kg. Format: functional. An outline of the steps:
(§3)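 CF1 male mice (22–25 g) were inoculated ip with 2 × 10⁶ Ehrlich cells on day 0 and treated ip on days 1–8 in 0.05% Tween 80 or 5% EtOH/0.05% Tween 80 vehicle. On day 9 the mice were sacrificed, and the ascrit (packed cell volume) of the ascites fluid was determined.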

Experiment [4] has as its system Mus musculus. Nature of the experiment: Antitumor activity in 6 CF1 mice bearing Ehrlich ascites carcinoma measured as survivors on day 9 at 5 mg/kg; 5/6. The experiment is classed as functional.
The subject of experiment [5] is Mus musculus. Nature of the experiment: Antitumor activity in CF1 mice bearing Ehrlich ascites carcinoma measured as percentage inhibition at 5 mg/kg. Format: functional. The procedure, abridged: (§4)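 Ehrlich ascites model in male CF1 mice (22–25 g): 2 × 10⁶ cells ip on day 0, ip dosing days 1–8, kill on day 9. Percent inhibition = 100 − [(treated volume × treated ascrit)/(control volume × control ascrit)]. Greater than 80% was taken as significant. Vehicle was 0.05% Tween 80, alone or with 5% absolute EtOH. 6-Mercaptopurine was the positive control.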

For experiment [6], the system named is Mus musculus. Nature of the experiment: Antitumor activity in CF1 mice bearing Ehrlich ascites carcinoma measured as ascites volume at 3 mg/kg. The experiment is classed as functional. An outline of the steps:
as §1

Experiment [7] concerns Mus musculus. Nature of the experiment: Antitumor activity in CF1 mice bearing Ehrlich ascites carcinoma measured as percent ascrit packed cell volume at 5 mg/kg. The experiment is classed as functional. The procedure, abridged: as §1
In experiment [8] the test system is Mus musculus. Nature of the experiment: Antitumor activity in CF1 mice bearing Ehrlich ascites carcinoma measured as percentage inhibition at 3 mg/kg. The experiment is classed as functional. An outline of the steps: as §4
The test system of experiment [9] is Mus musculus. Nature of the experiment: Antitumor activity in 6 CF1 mice bearing Ehrlich ascites carcinoma measured as survivors on day 9 at 8 mg/kg; 5/6. Format: functional.
Experiment [10] relates to Mus musculus. As to the kind of experiment: Antitumor activity in 6 CF1 mice bearing Ehrlich ascites carcinoma measured as survivors on day 9 at 3 mg/kg; 6/6. The experiment is classed as functional.
Experiment [11] deals with Mus musculus. As to the kind of experiment: Antitumor activity in CF1 mice bearing Ehrlich ascites carcinoma measured as ascites volume at 8 mg/kg. The experiment is classed as functional. The procedure, abridged:
as §1

Experiment [12] deals with Mus musculus. As to the kind of experiment: Antitumor activity in CF1 mice bearing Ehrlich ascites carcinoma measured as percentage inhibition at 8 mg/kg. The experiment is classed as functional. An outline of the steps:
as §4

Experiment [13] has as its system Mus musculus. As to the kind of experiment: Antitumor activity in CF1 mice bearing Ehrlich ascites carcinoma measured as survivors on day 9 at 1 mg/kg; 5/6. The experiment is classed as functional.
Experiment [14] concerns Mus musculus. As to the kind of experiment: Anti tumor activity in mice bearing lymphocytic leukemia P-388 at 1 mg/kg. The experiment is classed as functional. An outline of the steps:
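Male BDF1 mice (20–23 g) were inoculated ip with 1 × 10⁶ P-388 leukemia cells on day 0. Compound was given ip once daily on days 1–14 in 0.05% Tween 80 vehicle, with a vehicle control group and 5-fluorouracil as positive control. Activity was scored as % T/C, average days survived treated/control, with >125% taken as significant.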

Experiment [15] concerns Mus musculus. Nature of the experiment: Average days survived for treated / average days survived for control at 1 (mg/kg); 9.4/9.2. Format: functional.
In experiment [16] the test system is Mus musculus. As to the kind of experiment: Antitumor activity in CF1 mice bearing Ehrlich ascites carcinoma measured as percent ascrit packed cell volume at 1 mg/kg. The experiment is classed as functional. An outline of the steps:
as §3

Experiment [17] deals with Mus musculus. As to the kind of experiment: Antitumor activity in CF1 mice bearing Ehrlich ascites carcinoma measured as survivors on day 9 at 5 mg/kg; 5/5. Format: functional.
Experiment [18] has as its system Mus musculus. Nature of the experiment: Antitumor activity in CF1 mice bearing Ehrlich ascites carcinoma measured as ascites volume at 1 mg/kg. The experiment is classed as functional. The procedure, abridged:
(§5)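 Ehrlich ascites cells (2 × 10⁶) were implanted ip in male CF1 mice (22–25 g) on day 0. Dosing was ip on days 1–8 in 0.05% Tween 80 or 5% EtOH/0.05% Tween 80, with vehicle controls. Mice were killed on day 9, and ascites fluid volume per mouse was measured.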

Experiment [19] has as its system Mus musculus. As to the kind of experiment: Antitumor activity in CF1 mice bearing Ehrlich ascites carcinoma measured as percent ascrit packed cell volume at 10 mg/kg. The experiment is classed as functional. The procedure, abridged: as §3
Experiment [20] deals with Mus musculus. Nature of the experiment: Antitumor activity in CF1 mice bearing Ehrlich ascites carcinoma measured as survivors on day 9 at 10 mg/kg; 5/6. The experiment is classed as functional.
Experiment [21] deals with Mus musculus. As to the kind of experiment: Antitumor activity in CF1 mice bearing Ehrlich ascites carcinoma measured as percentage inhibition at 1 mg/kg. Format: functional. The procedure, abridged:
(§6)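 In the Ehrlich ascites model, male CF1 mice (22–25 g) received 2 × 10⁶ cells ip on day 0 and compound ip on days 1–8, with a vehicle of 0.05% Tween 80 ± 5% EtOH. Ascites volume and ascrit were taken on day 9. % inhibition = 100 − [(vol × ascrit, treated)/(vol × ascrit, control)], with >80% taken as significant.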

Experiment [22] concerns Mus musculus. As to the kind of experiment: Antitumor activity in CF1 mice bearing Ehrlich ascites carcinoma measured as percentage inhibition at 10 mg/kg; IA= inactive. Details: dose 10 mg/kg. The experiment is classed as functional, organism-based. An outline of the steps:
as §6

Experiment [23] concerns Mus musculus. Nature of the experiment: Antitumor activity in CF1 mice bearing Ehrlich ascites carcinoma measured as ascites volume at 10 mg/kg. Format: functional. The procedure, abridged:
as §5

Experiment [24] has as its system Mus musculus. As to the kind of experiment: Antitumor activity in CF1 mice bearing Ehrlich ascites carcinoma measured as percentage inhibition at 1 mg/kg; IA means inactive. More on the design: dose 1 mg/kg. Format: functional, organism-based. The procedure, abridged:
as §4

In experiment [25] the test system is Mus musculus. As to the kind of experiment: Antitumor activity in CF1 mice bearing Ehrlich ascites carcinoma measured as percentage inhibition at 5 mg/kg; IA means inactive. The experiment is classed as functional, organism-based. More on the design: dose 5 mg/kg. The procedure, abridged:
as §4

For experiment [26], the system named is Mus musculus. As to the kind of experiment: Antitumor activity in CF1 mice bearing Ehrlich ascites carcinoma measured as percentage inhibition at 8 mg/kg; IA means inactive. Details: dose 8 mg/kg. The experiment is classed as functional, organism-based. The procedure, abridged: as §4
Experiment [27] has as its system Mus musculus. Nature of the experiment: Antitumor activity in 6 CF1 mice bearing Ehrlich ascites carcinoma measured as survivors on day 9 at 1 mg/kg; 6/6. The experiment is classed as functional.
The test system of experiment [28] is Mus musculus. As to the kind of experiment: Antitumor activity in 6 CF1 mice bearing Ehrlich ascites carcinoma measured as survivors on day 9 at 8 mg/kg; 6/6. Format: functional.
Experiment [29] concerns Mus musculus. Nature of the experiment: Antitumor activity in 6 CF1 mice bearing Ehrlich ascites carcinoma measured as survivors on day 9 at 5 mg/kg; 6/6. The experiment is classed as functional.
For experiment [30], the system named is Mus musculus. The description is as §2. The experiment is classed as functional. The procedure, abridged: as §1
This is another data set of the same source.

Active and inactive are the calls of the source. The calls are words filed in the database; no cut-off is given here.

Consider `CC(=O)NC1=C(Cl)C(=O)c2c(cnn2C)C1=O`, for which the packed cell volume in the experiment with Mus musculus [1] stood at 37.9%; with Mus musculus [3], 20%; in the experiment with Mus musculus [7] it was 29%. The ascites volume worked out at 0.56 ml mouse-1 with Mus musculus [2], 1.7 ml mouse-1 in the experiment on Mus musculus [6] and 0.62 ml mouse-1 in the experiment with Mus musculus [11]. Besides, the Survivors in the experiment with Mus musculus [4] was 5; in the experiment with Mus musculus [9] it was 5; in the experiment on Mus musculus [10] it was 6. Also, in the experiment with Mus musculus [5], 5 mg/kg produced 90% inhibition in vivo. Besides, in the experiment on Mus musculus [8], 3 mg/kg produced 67.8% inhibition in vivo. Besides, at 8 mg/kg the inhibition in vivo with Mus musculus [12] was 61.7%.
`CCCSC1=C(N2CC2)C(=O)c2cnn(C)c2C1=O`: the figures for the ascites volume with Mus musculus [2], in the experiment with Mus musculus [18] and in the experiment with Mus musculus [23] were 0.88 ml mouse-1, 0.26 ml mouse-1 and 1.5 ml mouse-1, respectively. Moreover, the Survivors in the experiment with Mus musculus [13], in the experiment with Mus musculus [17] and in the experiment with Mus musculus [20] was 5 throughout. In addition, the T/C (usually the ratio of treated to control) in the experiment on Mus musculus [14] amounted to 102%. The inhibition in vivo (usually the relative decrease from the control value, in per cent) at 5 mg/kg in the experiment with Mus musculus [5] worked out at 78.5%. Also, in the experiment with Mus musculus [15], the “Average survival (days)” value was 9.4. In addition, the packed cell volume was found to be 37.2% with Mus musculus [16], 39.4% with Mus musculus [19] and 37.8% in the experiment on Mus musculus [7]. Moreover, the inhibition in vivo at 1 mg/kg in the experiment with Mus musculus [21] was 74.1%. For the same compound, in the experiment with Mus musculus [22], the inhibition entry is “inactive”.
On to `NC1=C(Cl)C(=O)c2[nH]ncc2C1=O`, for which the packed cell volume turned out to be 29.1% with Mus musculus [1], 37.6% in the experiment with Mus musculus [16] and 32.3% in the experiment with Mus musculus [7]. Also, the figures for the ascites volume in the experiment on Mus musculus [2], with Mus musculus [18] and in the experiment with Mus musculus [11] were 2.7 ml mouse-1, 2.1 ml mouse-1 and 3 ml mouse-1, respectively. Also, the inhibition result with Mus musculus [24], with Mus musculus [25] and with Mus musculus [26] was “inactive” throughout. Also, the figures for the Survivors in the experiment with Mus musculus [4], with Mus musculus [27] and in the experiment with Mus musculus [28] were 5, 6 and 6, respectively.
As to `Cn1ncc2c1C(=O)C(Cl)=C(N)C2=O`, the packed cell volume in the experiment on Mus musculus [1] is 33.9%; in the experiment with Mus musculus [30] it was 44%; in the experiment with Mus musculus [7], 35.4%. For the same compound, the ascites volume is listed as 1 ml mouse-1 with Mus musculus [2], 2 ml mouse-1 in the experiment on Mus musculus [6] and 1.9 ml mouse-1 in the experiment with Mus musculus [11]. For the same compound, in the experiment on Mus musculus [5], at 5 mg/kg the inhibition in vivo was 8.4%. The Survivors in the experiment on Mus musculus [29], with Mus musculus [10] and with Mus musculus [28] was 6 each time. Further, the inhibition result in the experiment on Mus musculus [26] is “inactive”. Moreover, the inhibition in vivo at 3 mg/kg with Mus musculus [8] is 25.3%.

(Values after ChEMBL document CHEMBL1122443, “Synthesis and antitumor evaluation of selected 5,6-disubstituted 1(2)H-indazole-4,7-diones” (1983).)
